In brackets after ≈: the same amount, converted by molar mass.
Legend:
Acinetobacter baumannii [1] = assay: Antibacterial activity against imipenem-resistant Acinetobacter baumannii abh39 by broth dilution method; format: functional
In short: (§1)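 Clinical isolates were collected at three Taiwan hospitals (1993–2003) and grown in tryptic soy broth at 37°C for 18 h. MIC by broth dilution following CLSI recommendations.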

Acinetobacter baumannii [2] = assay: Antibacterial activity against imipenem-resistant Acinetobacter baumannii abh26 by broth dilution method; format: functional; in short: as §1
Acinetobacter baumannii [3] = assay: Antibacterial activity against imipenem-resistant Acinetobacter baumannii abh11 by broth dilution method; format: functional; in short: as §1
Acinetobacter baumannii [4] = assay: Antibacterial activity against imipenem-resistant Acinetobacter baumannii abh37 by broth dilution method; format: functional; in short: as §1
Acinetobacter baumannii [5] = assay: Antibacterial activity against imipenem-resistant Acinetobacter baumannii abh14 by broth dilution method; format: functional; in short: as §1
Acinetobacter baumannii [6] = assay: Antibacterial activity against imipenem-intermediate Acinetobacter baumannii ab1297 by broth dilution method; format: functional
In short: (§2)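 Clinical A. baumannii isolates collected at three Taiwanese hospitals, routinely grown in tryptic soy broth at 37°C for 18 h. MICs (μg ml⁻¹) were determined by broth dilution following CLSI recommendations, or by Etest strips following the manufacturer's instructions.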

Acinetobacter baumannii [7] = assay: Antibacterial activity against imipenem-susceptible Acinetobacter baumannii ab1254 by broth dilution method; format: functional; in short: as §1
Acinetobacter baumannii [8] = assay: Antibacterial activity against imipenem-resistant Acinetobacter baumannii abh17 by broth dilution method; format: functional; in short: as §1
Acinetobacter baumannii [9] = assay: Antibacterial activity against imipenem-resistant Acinetobacter baumannii abh20 by broth dilution method; format: functional; in short: as §1
Acinetobacter baumannii [10] = assay: Antibacterial activity against imipenem-susceptible Acinetobacter baumannii ab4 by broth dilution method; format: functional; in short: as §1
Acinetobacter baumannii [11] = assay: Antibacterial activity against imipenem-resistant Acinetobacter baumannii abh29 by broth dilution method; format: functional; in short: as §1
Acinetobacter baumannii [12] = assay: Antibacterial activity against imipenem-resistant Acinetobacter baumannii abh13 by broth dilution method; format: functional; in short: as §1
Acinetobacter baumannii [13] = assay: Antibacterial activity against imipenem-susceptible Acinetobacter baumannii ab12 by broth dilution method; format: functional; in short: as §1
Acinetobacter baumannii [14] = assay: Antibacterial activity against imipenem-resistant Acinetobacter baumannii ab1265 by broth dilution method; format: functional; in short: as §1
Acinetobacter baumannii [15] = assay: Antibacterial activity against imipenem-resistant Acinetobacter baumannii abh9 by broth dilution method; format: functional; in short: as §1
Acinetobacter baumannii [16] = assay: Antibacterial activity against imipenem-resistant Acinetobacter baumannii ab1266 by broth dilution method; format: functional; in short: as §1
Acinetobacter baumannii [17] = assay: Antibacterial activity against imipenem-resistant Acinetobacter baumannii abh36 by broth dilution method; format: functional; in short: as §1
Acinetobacter baumannii [18] = assay: Antibacterial activity against imipenem-susceptible Acinetobacter baumannii ab8 by broth dilution method; format: functional; in short: as §1
Acinetobacter baumannii [19] = assay: Antibacterial activity against imipenem-susceptible Acinetobacter baumannii ab3 by broth dilution method; format: functional; in short: as §1
Acinetobacter baumannii [20] = assay: Antibacterial activity against imipenem-susceptible Acinetobacter baumannii ab20 by broth dilution method; format: functional; in short: as §1
Acinetobacter baumannii [21] = assay: Antibacterial activity against imipenem-susceptible Acinetobacter baumannii ab1308 by broth dilution method; format: functional; in short: as §2
Acinetobacter baumannii [22] = assay: Antibacterial activity against imipenem-susceptible Acinetobacter baumannii ab1316 by broth dilution method; format: functional; in short: as §2
Acinetobacter baumannii [23] = assay: Antibacterial activity against imipenem-resistant Acinetobacter baumannii abh18 by broth dilution method; format: functional; in short: as §1
Acinetobacter baumannii [24] = assay: Antibacterial activity against imipenem-susceptible Acinetobacter baumannii ATCC 19606 by broth dilution method; format: functional; conditions: ATCC 19606 = CIP 70.34 = JCM 6841
Acinetobacter baumannii [25] = assay: Antibacterial activity against imipenem-resistant Acinetobacter baumannii ISAB ab8(r) by broth dilution method; format: functional
Escherichia coli [26] = assay: Antibacterial activity against Escherichia coli TOP10 expressing imipenem-susceptible Acinetobacter baumannii ab1254 blaoxa-66 gene by Etest; format: functional
In short: (§3)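 E. coli TOP10 carrying empty pBAD/Myc-His or pBAD/Myc-His with blaOXA-66 cloned from the named strain, grown at 37°C in LB with 50 μg/ml ampicillin to OD600 0.5. Plated on Mueller-Hinton agar with 50 μg/ml ampicillin and 0.002% arabinose for induction. Imipenem MIC read by Etest.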

Acinetobacter baumannii [27] = assay: Antibacterial activity against imipenem-resistant Acinetobacter baumannii ISAB ab1254(r) by broth dilution method in presence of 24 ug/ml efflux pump inhibitor carbonyl cyanide m-chlorophenyl-hydrazone; format: functional
Escherichia coli [28] = assay: Antibacterial activity against Escherichia coli TOP10 by Etest; format: functional; in short: as §3
Acinetobacter baumannii [29] = assay: Ratio of MIC for Acinetobacter baumannii ISAB ab8(r) to MIC for Acinetobacter baumannii ISAB ab8(r) in presence of […] ug/ml efflux pump inhibitor carbonyl cyanide m-chlorophenyl-hydrazone; format: functional
Acinetobacter baumannii [30] = assay: microbe, parasite or virus in culture; conditions: ISAB ab8(r)
Acinetobacter baumannii [31] = assay: Ratio of MIC for Acinetobacter baumannii ISAB ab8(r) to MIC for Acinetobacter baumannii ISAB ab1254(r) in presence of […] ug/ml efflux pump inhibitor carbonyl cyanide m-chlorophenyl-hydrazone; format: functional
Escherichia coli [32] = assay: Antibacterial activity against Escherichia coli TOP10 expressing imipenem-resistant Acinetobacter baumannii ab1266 blaoxa-66 gene by Etest; format: functional; in short: as §3
Acinetobacter baumannii [33] = assay: Antibacterial activity against imipenem-resistant Acinetobacter baumannii ISAB ab1254(r) by broth dilution method; format: functional

| Compound | MIC (Acinetobacter baumannii [1]) | MIC (Acinetobacter baumannii [2]) | MIC (Acinetobacter baumannii [3]) | MIC (Acinetobacter baumannii [4]) | MIC (Acinetobacter baumannii [5]) | MIC (Acinetobacter baumannii [6]) | MIC (Acinetobacter baumannii [7]) | MIC (Acinetobacter baumannii [8]) | MIC (Acinetobacter baumannii [9]) | MIC (Acinetobacter baumannii [10]) | MIC (Acinetobacter baumannii [11]) | MIC (Acinetobacter baumannii [12]) | MIC (Acinetobacter baumannii [13]) | MIC (Acinetobacter baumannii [14]) | MIC (Acinetobacter baumannii [15]) | MIC (Acinetobacter baumannii [16]) | MIC (Acinetobacter baumannii [17]) | MIC (Acinetobacter baumannii [18]) | MIC (Acinetobacter baumannii [19]) | MIC (Acinetobacter baumannii [23]) | other results |
| --- | --- | --- | --- | --- | --- | --- | --- | --- | --- | --- | --- | --- | --- | --- | --- | --- | --- | --- | --- | --- | --- |
| CC(C)(O/N=C(\C(=O)N[C@@H]1C(=O)N2C(C(=O)[O-])=C(C[n+]3ccccc3)CS[C@H]12)c1csc(N)n1)C(=O)O [CEFTAZIDIME] | > 256 µg/mL | > 256 µg/mL | > 256 µg/mL | > 256 µg/mL | > 256 µg/mL | > 256 µg/mL | > 256 µg/mL | > 256 µg/mL | > 256 µg/mL | 32 µg/mL (≈ 58.5 µM) | > 256 µg/mL | > 256 µg/mL | 48 µg/mL (≈ 87.8 µM) | > 256 µg/mL | > 256 µg/mL | > 256 µg/mL | > 256 µg/mL | 48 µg/mL (≈ 87.8 µM) | 48 µg/mL (≈ 87.8 µM) | > 256 µg/mL | MIC (Acinetobacter baumannii [20]): 24 µg/mL (≈ 43.9 µM); MIC (Acinetobacter baumannii [21]): > 256 µg/mL; MIC (Acinetobacter baumannii [22]): > 256 µg/mL |
| NCC[C@H](O)C(=O)N[C@@H]1C[C@H](N)[C@@H](O[C@H]2O[C@H](CN)[C@@H](O)[C@H](O)[C@H]2O)[C@H](O)[C@H]1O[C@H]1O[C@H](CO)[C@@H](O)[C@H](N)[C@H]1O [AMIKACIN] | > 256 µg/mL | > 256 µg/mL | > 256 µg/mL | > 256 µg/mL | > 256 µg/mL | > 256 µg/mL | > 256 µg/mL | > 256 µg/mL | > 256 µg/mL | 8 µg/mL (≈ 13.7 µM) | > 256 µg/mL | > 256 µg/mL | > 256 µg/mL | > 256 µg/mL | > 256 µg/mL | > 256 µg/mL | > 256 µg/mL | 12 µg/mL (≈ 20.5 µM) | 3 µg/mL (≈ 5.12 µM) | > 256 µg/mL | MIC (Acinetobacter baumannii [20]): 128 µg/mL (≈ 219 µM); MIC (Acinetobacter baumannii [21]): > 256 µg/mL; MIC (Acinetobacter baumannii [22]): > 256 µg/mL |
| C[C@@H](O)[C@H]1C(=O)N2C(C(=O)O)=C(SCCNC=N)C[C@H]12 [IMIPENEM ANHYDROUS] | 32 µg/mL (≈ 107 µM) | 32 µg/mL (≈ 107 µM) | 32 µg/mL (≈ 107 µM) | 32 µg/mL (≈ 107 µM) | 32 µg/mL (≈ 107 µM) | 8 µg/mL (≈ 26.7 µM) | 3 µg/mL (≈ 10 µM) | 32 µg/mL (≈ 107 µM) | 32 µg/mL (≈ 107 µM) | 1 µg/mL (≈ 3.34 µM) | 32 µg/mL (≈ 107 µM) | 32 µg/mL (≈ 107 µM) | 1 µg/mL (≈ 3.34 µM) | > 32 µg/mL | 32 µg/mL (≈ 107 µM) | > 32 µg/mL | 32 µg/mL (≈ 107 µM) | 1 µg/mL (≈ 3.34 µM) | 1 µg/mL (≈ 3.34 µM) | 32 µg/mL (≈ 107 µM) | MIC (Acinetobacter baumannii [24]): 0.38 µg/mL (≈ 1.27 µM); MIC (Acinetobacter baumannii [25]): 256 µg/mL (≈ 855 µM); MIC (Escherichia coli [26]): 0.75 µg/mL (≈ 2.51 µM); MIC (Acinetobacter baumannii [27]): 16 µg/mL; MIC (Escherichia coli [28]): 0.19 µg/mL (≈ 0.635 µM); MIC (Acinetobacter baumannii [20]): 1.5 µg/mL (≈ 5.01 µM); fold change (FC) (Acinetobacter baumannii [29]): 4; MIC (Acinetobacter baumannii [21]): 2 µg/mL (≈ 6.68 µM); MIC (Acinetobacter baumannii [22]): 3 µg/mL (≈ 10 µM); MIC (Acinetobacter baumannii [30]): 64 µg/mL (≈ 214 µM); fold change (FC) (Acinetobacter baumannii [31]): 8; MIC (Escherichia coli [32]): 1.5 µg/mL (≈ 5.01 µM); MIC (Acinetobacter baumannii [33]): 128 µg/mL (≈ 428 µM) |
| CO/N=C(\C(=O)N[C@@H]1C(=O)N2C(C(=O)[O-])=C(C[N+]3(C)CCCC3)CS[C@H]12)c1csc(N)n1 [CEFEPIME] | 256 µg/mL (≈ 533 µM) | 256 µg/mL (≈ 533 µM) |  |  | 256 µg/mL (≈ 533 µM) |  |  |  | 256 µg/mL (≈ 533 µM) |  | 96 µg/mL (≈ 200 µM) |  |  |  |  |  | 256 µg/mL (≈ 533 µM) |  | 6 µg/mL (≈ 12.5 µM) | 256 µg/mL (≈ 533 µM) |  |
| CO/N=C(\C(=O)N[C@@H]1C(=O)N2C(C(=O)O)=C(COC(C)=O)CS[C@H]12)c1csc(N)n1 [CEFOTAXIME] | > 256 µg/mL | > 256 µg/mL | > 256 µg/mL | > 256 µg/mL | > 256 µg/mL | > 256 µg/mL | > 256 µg/mL | > 256 µg/mL | > 256 µg/mL | > 256 µg/mL | > 256 µg/mL | > 256 µg/mL | > 256 µg/mL | > 256 µg/mL | > 256 µg/mL | > 256 µg/mL | > 256 µg/mL | > 256 µg/mL | > 256 µg/mL | > 256 µg/mL | MIC (Acinetobacter baumannii [24]): 16 µg/mL (≈ 35.1 µM); MIC (Acinetobacter baumannii [20]): > 256 µg/mL; MIC (Acinetobacter baumannii [21]): > 256 µg/mL; MIC (Acinetobacter baumannii [22]): > 256 µg/mL |

From ChEMBL document CHEMBL1137650, “An OXA-66/OXA-51-like carbapenemase and possibly an efflux pump are associated with resistance to imipenem in Acinetobacter baumannii” (2007)
